The source made the active and inactive calls. The rule behind the calls is not given here.
Experiments:
Bacillus subtilis [1] = experiment: Induction of sigX gene expression in Bacillus subtilis by real-time RT-PCR; assay type: functional
Procedure, shortened: (§1)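 Transcript levels measured by one-step real-time RT-PCR with SYBR green detection. Fold change is given as mean ± standard deviation of two independent experiments.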

Bacillus subtilis [2] = experiment: Induction of sigM gene expression in Bacillus subtilis by real-time RT-PCR; assay type: functional; procedure, shortened: as §1
Bacillus subtilis [3] = experiment: Induction of ylxW gene expression in Bacillus subtilis at 1 ug/ml by microarray analysis relative to untreated control; assay type: functional
Procedure, shortened: (§2)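 B. subtilis cells harvested 10 min after antibiotic addition. Pellets were snap-frozen in liquid nitrogen, then RNA was prepared for microarray hybridization. Fold induction is taken against untreated control cells.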

Bacillus subtilis [4] = experiment: Induction of yjbQ gene expression in Bacillus subtilis at 1 ug/ml by microarray analysis relative to untreated control; assay type: functional; procedure, shortened: as §2
Bacillus subtilis [5] = experiment: Induction of ybeF gene expression in Bacillus subtilis at 1 ug/ml by microarray analysis relative to untreated control; assay type: functional; procedure, shortened: as §2
Bacillus subtilis [6] = experiment: Induction of yjbC-spx gene expression in Bacillus subtilis at 1 ug/ml by microarray analysis relative to untreated control; assay type: functional; procedure, shortened: as §2
Bacillus subtilis [7] = experiment: Induction of yppC gene expression in Bacillus subtilis at 1 ug/ml by microarray analysis relative to untreated control; assay type: functional; procedure, shortened: as §2
Bacillus subtilis [8] = experiment: Induction of ycgRQ gene expression in Bacillus subtilis at 1 ug/ml by microarray analysis relative to untreated control; assay type: functional; procedure, shortened: as §2
Bacillus subtilis [9] = experiment: Induction of yqjL gene expression in Bacillus subtilis at 1 ug/ml by microarray analysis relative to untreated control; assay type: functional; procedure, shortened: as §2
Bacillus subtilis [10] = experiment: Induction of liaH gene expression in Bacillus subtilis by real-time RT-PCR; assay type: functional; procedure, shortened: as §1
Bacillus subtilis [11] = experiment: Induction of ywtF gene expression in Bacillus subtilis at 1 ug/ml by microarray analysis relative to untreated control; assay type: functional; procedure, shortened: as §2
Bacillus subtilis [12] = experiment: Induction of yebC gene expression in Bacillus subtilis at 1 ug/ml by microarray analysis relative to untreated control; assay type: functional; procedure, shortened: as §2
Bacillus subtilis [13] = experiment: Induction of yoxD gene expression in Bacillus subtilis at 1 ug/ml by microarray analysis relative to untreated control; assay type: functional; procedure, shortened: as §2
Bacillus subtilis [14] = experiment: Induction of rodA gene expression in Bacillus subtilis at 1 ug/ml by microarray analysis relative to untreated control; assay type: functional; procedure, shortened: as §2
Bacillus subtilis [15] = experiment: Induction of sigW gene expression in Bacillus subtilis by real-time RT-PCR; assay type: functional; procedure, shortened: as §1
Bacillus subtilis [16] = experiment: Induction of sigY gene expression in Bacillus subtilis by real-time RT-PCR; assay type: functional; procedure, shortened: as §1
Bacillus subtilis [17] = experiment: Induction of ydaH gene expression in Bacillus subtilis at 1 ug/ml by microarray analysis relative to untreated control; assay type: functional; procedure, shortened: as §2
Bacillus subtilis [18] = experiment: Induction of sigV-yrhM gene expression in Bacillus subtilis at 1 ug/ml by microarray analysis relative to untreated control; assay type: functional; procedure, shortened: as §2
Bacillus subtilis [19] = experiment: Induction of sigM-yhdLK gene expression in Bacillus subtilis at 1 ug/ml by microarray analysis relative to untreated control; assay type: functional; procedure, shortened: as §2
Bacillus subtilis [20] = experiment: Induction of radC gene expression in Bacillus subtilis at 1 ug/ml by microarray analysis relative to untreated control; assay type: functional; procedure, shortened: as §2
Bacillus subtilis [21] = experiment: Induction of sigV gene expression in Bacillus subtilis by real-time RT-PCR; assay type: functional; procedure, shortened: as §1
Bacillus subtilis [22] = experiment: Induction of yqiG gene expression in Bacillus subtilis at 1 ug/ml by microarray analysis relative to untreated control; assay type: functional; procedure, shortened: as §2
Bacillus subtilis [23] = experiment: Induction of ywnJ gene expression in Bacillus subtilis at 1 ug/ml by microarray analysis relative to untreated control; assay type: functional; procedure, shortened: as §2
Bacillus subtilis [24] = experiment: Induction of pbpI gene expression in Bacillus subtilis at 1 ug/ml by microarray analysis relative to untreated control; assay type: functional; procedure, shortened: as §2
Bacillus subtilis [25] = experiment: Induction of yrhIJ gene expression in Bacillus subtilis at 1 ug/ml by microarray analysis relative to untreated control; assay type: functional; procedure, shortened: as §2
Bacillus subtilis [26] = experiment: Induction of mreBH gene expression in Bacillus subtilis at 1 ug/ml by microarray analysis relative to untreated control; assay type: functional; procedure, shortened: as §2
Bacillus subtilis [27] = experiment: Induction of ypuA gene expression in Bacillus subtilis at 1 ug/ml by microarray analysis relative to untreated control; assay type: functional; procedure, shortened: as §2
Bacillus subtilis [28] = experiment: Induction of gerAAABAC gene expression in Bacillus subtilis at 1 ug/ml by microarray analysis relative to untreated control; assay type: functional; procedure, shortened: as §2
Bacillus subtilis [29] = experiment: Induction of sigZ gene expression in Bacillus subtilis by real-time RT-PCR; assay type: functional; procedure, shortened: as §1
Bacillus subtilis [30] = experiment: Induction of ylaC gene expression in Bacillus subtilis by real-time RT-PCR; assay type: functional; procedure, shortened: as §1
Bacillus subtilis [31] = experiment: Induction of yrhH gene expression in Bacillus subtilis at 1 ug/ml by microarray analysis relative to untreated control; assay type: functional; procedure, shortened: as §2
Bacillus subtilis [32] = experiment: Induction of bcrC gene expression in Bacillus subtilis at 1 ug/ml by microarray analysis relative to untreated control; assay type: functional; procedure, shortened: as §2
Bacillus subtilis [33] = experiment: Induction of ypuD gene expression in Bacillus subtilis at 1 ug/ml by microarray analysis relative to untreated control; assay type: functional; procedure, shortened: as §2
Bacillus subtilis [34] = experiment: Induction of liaIH gene expression in Bacillus subtilis at 1 ug/ml by microarray analysis relative to untreated control; assay type: functional; procedure, shortened: as §2
Bacillus subtilis [35] = experiment: Induction of ypbG gene expression in Bacillus subtilis at 1 ug/ml by microarray analysis relative to untreated control; assay type: functional; procedure, shortened: as §2
Bacillus subtilis [36] = experiment: Induction of sms-yacKL gene expression in Bacillus subtilis at 1 ug/ml by microarray analysis relative to untreated control; assay type: functional; procedure, shortened: as §2
Bacillus subtilis [37] = experiment: Induction of ywaC gene expression in Bacillus subtilis at 1 ug/ml by microarray analysis relative to untreated control; assay type: functional; procedure, shortened: as §2
Bacillus subtilis [38] = experiment: Induction of yfnI gene expression in Bacillus subtilis at 1 ug/ml by microarray analysis relative to untreated control; assay type: functional; procedure, shortened: as §2
Bacillus subtilis [39] = experiment: Induction of promoter liaI in Bacillus subtilis at 0.5 to 2 ug/ml; assay type: functional, organism-based
Procedure, shortened: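 PliaI promoter activity read by β-galactosidase assay in strain BFS2470 (W168 liaI::pMUTIN). Antibiotic concentrations spanned 4 orders of magnitude.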

CCCCCCCCCC(=O)N[C@@H](Cc1c[nH]c2ccccc12)C(=O)N[C@H](CC(N)=O)C(=O)N[C@@H](CC(=O)O)C(=O)N[C@@H]1C(=O)NCC(=O)N[C@@H](CCCN)C(=O)N[C@@H](CC(=O)O)C(=O)N[C@H](C)C(=O)N[C@@H](CC(=O)O)C(=O)NCC(=O)N[C@H](CO)C(=O)N[C@@H]([C@H](C)CC(=O)O)C(=O)N[C@@H](CC(=O)c2ccccc2N)C(=O)O[C@@H]1C
fold change (FC) (Bacillus subtilis [1]): 0.8
fold change (FC) (Bacillus subtilis [2]): 2.4
Activity (Bacillus subtilis [3]): inactive
Activity (Bacillus subtilis [4]): inactive
fold change (FC) (Bacillus subtilis [5]): 4.6
Activity (Bacillus subtilis [6]): inactive
Activity (Bacillus subtilis [7]): inactive
Activity (Bacillus subtilis [8]): inactive
fold change (FC) (Bacillus subtilis [9]): 3.3
fold change (FC) (Bacillus subtilis [10]): 1170
Activity (Bacillus subtilis [11]): inactive
Activity (Bacillus subtilis [12]): inactive
Activity (Bacillus subtilis [13]): inactive
Activity (Bacillus subtilis [14]): inactive
fold change (FC) (Bacillus subtilis [15]): 1.4
fold change (FC) (Bacillus subtilis [16]): 0.9
fold change (FC) (Bacillus subtilis [17]): 3.3
Activity (Bacillus subtilis [18]): inactive
Activity (Bacillus subtilis [19]): inactive
Activity (Bacillus subtilis [20]): inactive
fold change (FC) (Bacillus subtilis [21]): 2.4
Activity (Bacillus subtilis [22]): inactive
Activity (Bacillus subtilis [23]): inactive
Activity (Bacillus subtilis [24]): inactive
Activity (Bacillus subtilis [25]): inactive
fold change (FC) (Bacillus subtilis [26]): 3.9
Activity (Bacillus subtilis [27]): inactive
fold change (FC) (Bacillus subtilis [28]): 15
fold change (FC) (Bacillus subtilis [29]): 1
fold change (FC) (Bacillus subtilis [30]): 1
fold change (FC) (Bacillus subtilis [31]): 3.1
fold change (FC) (Bacillus subtilis [32]): 3.3
Activity (Bacillus subtilis [33]): inactive
fold change (FC) (Bacillus subtilis [34]): 429
Activity (Bacillus subtilis [35]): inactive
Activity (Bacillus subtilis [36]): inactive
fold change (FC) (Bacillus subtilis [37]): 4.5
Activity (Bacillus subtilis [38]): inactive
Activity (Bacillus subtilis [39]): Active

CC(C)CCCCCCC/C=C\CC(=O)N[C@@H](CC(N)=O)C(=O)N[C@@H]1C(=O)N2CCCC[C@@H]2C(=O)N[C@@H]([C@H](C)C(=O)O)C(=O)N[C@@H](CC(=O)O)C(=O)NCC(=O)N[C@@H](CC(=O)O)C(=O)NCC(=O)N[C@H]([C@H](C)N)C(=O)N[C@@H](C(C)C)C(=O)N2CCC[C@H]2C(=O)N[C@@H]1C [FRIULIMICIN B]
fold change (FC) (Bacillus subtilis [1]): 0.8
fold change (FC) (Bacillus subtilis [2]): 8.7
fold change (FC) (Bacillus subtilis [3]): 3.5
fold change (FC) (Bacillus subtilis [4]): 3.4
Activity (Bacillus subtilis [5]): inactive
fold change (FC) (Bacillus subtilis [6]): 7.2
fold change (FC) (Bacillus subtilis [7]): 4.1
fold change (FC) (Bacillus subtilis [8]): 5.9
fold change (FC) (Bacillus subtilis [9]): 8.9
fold change (FC) (Bacillus subtilis [10]): 0.9
fold change (FC) (Bacillus subtilis [11]): 3.9
fold change (FC) (Bacillus subtilis [12]): 4.1
fold change (FC) (Bacillus subtilis [13]): 3.7
fold change (FC) (Bacillus subtilis [14]): 3.8
fold change (FC) (Bacillus subtilis [15]): 0.9
fold change (FC) (Bacillus subtilis [16]): 1.8
fold change (FC) (Bacillus subtilis [17]): 9.1
fold change (FC) (Bacillus subtilis [18]): 5.1
fold change (FC) (Bacillus subtilis [19]): 7.4
fold change (FC) (Bacillus subtilis [20]): 6.9
fold change (FC) (Bacillus subtilis [21]): 7.4
fold change (FC) (Bacillus subtilis [22]): 3.4
fold change (FC) (Bacillus subtilis [23]): 4.1
fold change (FC) (Bacillus subtilis [24]): 3.8
fold change (FC) (Bacillus subtilis [25]): 5.7
fold change (FC) (Bacillus subtilis [26]): 3.1
fold change (FC) (Bacillus subtilis [27]): 6.5
Activity (Bacillus subtilis [28]): inactive
fold change (FC) (Bacillus subtilis [29]): 1.2
fold change (FC) (Bacillus subtilis [30]): 2.9
fold change (FC) (Bacillus subtilis [31]): 8.5
fold change (FC) (Bacillus subtilis [32]): 8.2
fold change (FC) (Bacillus subtilis [33]): 6.2
Activity (Bacillus subtilis [34]): inactive
fold change (FC) (Bacillus subtilis [35]): 6.4
fold change (FC) (Bacillus subtilis [36]): 7.1
fold change (FC) (Bacillus subtilis [37]): 8.7
fold change (FC) (Bacillus subtilis [38]): 4.7

— ChEMBL document CHEMBL1687728, “Daptomycin versus Friulimicin B: in-depth profiling of Bacillus subtilis cell envelope stress responses” (2009)
